What was measured:
Homo sapiens [1] = organism: Homo sapiens; assay: Selectivity ratio of IC50 for inhibition of N-terminal GST-fused human wild type LRRK2 to IC50 for inhibition of N-terminal GST-fused human […] mutant
How it was run: (§1)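 Purified truncated LRRK2, WT or G2019S, at 2 nM nominal was preincubated with inhibitor for 15 min. LRRKtide (0.4 μM) and ATP (25 μM) were then added for 1 h. The reaction was stopped with 10 mM EDTA plus 2 nM Tb-anti-pLRRKtide antibody, and TR-FRET was read. IC50 is the geometric mean of at least two independent experiments.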

[2] = target: T1, Leucine-rich repeat serine/threonine-protein kinase 2 (Homo sapiens, UniProt Q5S007, G2019S); assay: Inhibition of N-terminal GST-fused human LRRK2 G2019S mutant using fluorescein-labeled LRRKtide as substrate preincubated for 15 mins followed by substrate addition and measured after 1 hr by TR-FRET assay; how it was run: as §1
T1 sequence (Q5S007 whole entry G2019S, the tested form may be a part): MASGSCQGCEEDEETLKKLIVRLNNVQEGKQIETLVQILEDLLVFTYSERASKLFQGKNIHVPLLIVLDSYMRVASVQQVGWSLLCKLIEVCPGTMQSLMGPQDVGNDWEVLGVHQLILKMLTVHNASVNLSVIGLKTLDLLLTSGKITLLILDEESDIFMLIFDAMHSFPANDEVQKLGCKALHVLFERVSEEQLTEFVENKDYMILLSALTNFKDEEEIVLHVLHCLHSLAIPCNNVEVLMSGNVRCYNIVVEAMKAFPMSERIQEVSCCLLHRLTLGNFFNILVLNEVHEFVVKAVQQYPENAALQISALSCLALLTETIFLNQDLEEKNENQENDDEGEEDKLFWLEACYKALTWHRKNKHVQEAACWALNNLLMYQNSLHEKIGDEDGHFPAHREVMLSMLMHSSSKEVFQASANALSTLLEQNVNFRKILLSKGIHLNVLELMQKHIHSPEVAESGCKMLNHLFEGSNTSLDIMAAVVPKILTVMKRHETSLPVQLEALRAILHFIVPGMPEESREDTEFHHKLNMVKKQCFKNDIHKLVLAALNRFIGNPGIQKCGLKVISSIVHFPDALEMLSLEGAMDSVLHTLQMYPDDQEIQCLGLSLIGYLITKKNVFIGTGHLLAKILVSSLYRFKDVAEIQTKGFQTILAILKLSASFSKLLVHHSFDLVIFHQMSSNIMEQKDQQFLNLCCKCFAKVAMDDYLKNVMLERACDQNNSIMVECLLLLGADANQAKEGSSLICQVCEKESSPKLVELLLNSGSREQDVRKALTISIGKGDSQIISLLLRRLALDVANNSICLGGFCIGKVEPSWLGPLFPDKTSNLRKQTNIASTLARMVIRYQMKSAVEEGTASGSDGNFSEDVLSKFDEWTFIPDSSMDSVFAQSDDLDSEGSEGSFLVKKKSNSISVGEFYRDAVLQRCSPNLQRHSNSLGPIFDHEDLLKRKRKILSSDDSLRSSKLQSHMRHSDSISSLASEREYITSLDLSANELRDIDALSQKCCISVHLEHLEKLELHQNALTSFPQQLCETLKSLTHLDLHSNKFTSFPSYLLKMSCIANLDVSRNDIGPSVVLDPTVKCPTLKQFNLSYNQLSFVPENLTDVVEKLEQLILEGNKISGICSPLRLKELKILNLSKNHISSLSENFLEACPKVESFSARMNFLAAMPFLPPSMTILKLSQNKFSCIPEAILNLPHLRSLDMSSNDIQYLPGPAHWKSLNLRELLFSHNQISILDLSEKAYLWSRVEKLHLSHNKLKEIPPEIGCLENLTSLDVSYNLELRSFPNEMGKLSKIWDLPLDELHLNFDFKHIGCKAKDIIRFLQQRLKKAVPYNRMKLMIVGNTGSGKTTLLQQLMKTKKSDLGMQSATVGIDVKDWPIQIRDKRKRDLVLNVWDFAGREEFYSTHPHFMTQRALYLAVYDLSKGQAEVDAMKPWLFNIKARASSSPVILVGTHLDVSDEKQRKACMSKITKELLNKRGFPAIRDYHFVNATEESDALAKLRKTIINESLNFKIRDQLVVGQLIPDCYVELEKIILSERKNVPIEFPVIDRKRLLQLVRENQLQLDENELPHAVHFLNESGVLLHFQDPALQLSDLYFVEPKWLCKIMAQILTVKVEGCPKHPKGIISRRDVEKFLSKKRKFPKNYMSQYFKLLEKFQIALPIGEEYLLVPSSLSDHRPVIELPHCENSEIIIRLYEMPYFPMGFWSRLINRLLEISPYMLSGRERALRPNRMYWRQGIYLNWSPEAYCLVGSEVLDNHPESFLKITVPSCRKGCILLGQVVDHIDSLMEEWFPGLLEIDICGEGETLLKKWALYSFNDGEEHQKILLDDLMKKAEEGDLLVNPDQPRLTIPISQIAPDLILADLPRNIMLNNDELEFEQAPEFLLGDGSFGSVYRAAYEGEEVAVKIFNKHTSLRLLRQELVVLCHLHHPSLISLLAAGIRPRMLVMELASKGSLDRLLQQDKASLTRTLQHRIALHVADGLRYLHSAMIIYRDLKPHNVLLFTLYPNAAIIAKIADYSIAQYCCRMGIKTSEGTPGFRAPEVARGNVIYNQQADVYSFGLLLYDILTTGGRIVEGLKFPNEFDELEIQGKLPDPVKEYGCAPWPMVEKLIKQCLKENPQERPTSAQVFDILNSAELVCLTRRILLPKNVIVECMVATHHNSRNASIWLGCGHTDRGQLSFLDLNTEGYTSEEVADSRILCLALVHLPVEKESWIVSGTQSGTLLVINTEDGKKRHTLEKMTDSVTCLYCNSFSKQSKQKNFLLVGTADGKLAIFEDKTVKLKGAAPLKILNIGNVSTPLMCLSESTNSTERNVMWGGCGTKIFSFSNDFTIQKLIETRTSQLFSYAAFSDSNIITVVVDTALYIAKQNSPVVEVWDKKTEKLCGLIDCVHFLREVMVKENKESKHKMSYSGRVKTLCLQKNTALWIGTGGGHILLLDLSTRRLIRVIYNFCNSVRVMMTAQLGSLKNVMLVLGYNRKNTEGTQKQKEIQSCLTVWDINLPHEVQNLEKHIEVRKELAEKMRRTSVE

[3] = target: T2, Leucine-rich repeat serine/threonine-protein kinase 2 (Homo sapiens, UniProt Q5S007); assay: Inhibition of N-terminal GST-fused human wild type LRRK2 using fluorescein-labeled LRRKtide as substrate preincubated for 15 mins followed by substrate addition and measured after 1 hr by TR-FRET assay; how it was run: as §1
T2 sequence (Q5S007 whole entry, the tested form may be a part): as the sequence (Q5S007 whole entry G2019S, the tested form may be a part) above, with S2019G counted along it

[4] = target: T2, Leucine-rich repeat serine/threonine-protein kinase 2; assay: Inhibition of human wild type LRRK2 expressed in HEK293 cells assessed as reduction in pS1292 phosphorylation incubated for 2 hrs by MSD analysis; assay type: cell-based
How it was run: (§2)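 HEK293 cells stably expressing WT or G2019S LRRK2 (30−50K/well, DMEM with 1% serum) were treated for 2 h at 37 °C and lysed with phosphatase inhibitors. LRRK2 was captured on anti-LRRK2-coated MSD plates overnight at 4 °C. Detection used rabbit anti-pS1292 (1:400) and Sulfo-Tag anti-rabbit, with an electrochemiluminescence read-out. IC50 is the geometric mean of at least two independent experiments.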

Homo sapiens [5] = organism: Homo sapiens; assay: Selectivity ratio of IC50 for inhibition of human wild type LRRK2 expressed in HEK293 cells to IC50 for inhibition of human LRRK2 G2019S mutant expressed in HEK293; assay type: cell-based
How it was run: (§3)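 HEK293 cells stably expressing WT or G2019S LRRK2 (100 000/well, EMEM with 1% FBS) were dosed about 24 h after plating, for 2 h. They were lysed in 1% SDS Tris buffer with protease and phosphatase inhibitors, and lysates were heated at 65 °C for 10 min. pThr73-Rab10, total Rab10, pS935 and total LRRK2 were quantified by immunoblot. IC50 is the geometric mean of at least two independent experiments.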

[6] = target: T1, Leucine-rich repeat serine/threonine-protein kinase 2; assay: Inhibition of human LRRK2 G2019S mutant expressed in HEK293 cells assessed as reduction in pS1292 phosphorylation incubated for 2 hrs by MSD analysis; assay type: cell-based; how it was run: as §2
[7] = target: T2, Leucine-rich repeat serine/threonine-protein kinase 2; assay: Inhibition of human wild type LRRK2 expressed in HEK293 cells assessed as reduction in pSer935 phosphorylation incubated for 2 hrs by HTRF analysis; assay type: cell-based
How it was run: (§4)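 Stably transfected HEK293 cells expressing human WT or G2019S LRRK2 were seeded at 5K/well in DMEM with 1% serum on poly-D-lysine plates. Inhibitor in DMSO was added for 2 h at 37 °C. pS935 was detected by an HTRF kit. IC50 is the geometric mean of at least two independent experiments.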

Homo sapiens [8] = organism: Homo sapiens; assay: Selectivity ratio of IC50 for inhibition of human wild type LRRK2 expressed in HEK293 cells assessed as reduction in pS1292 phosphorylation to IC50 for inhibition of human LRRK2 G2019S mutant expressed in HEK293 cells assessed as reduction in pS1292 phosphorylation; assay type: cell-based; how it was run: as §2
[9] = target: T1, Leucine-rich repeat serine/threonine-protein kinase 2; assay: Inhibition of human LRRK2 G2019S mutant expressed in HEK293 cells assessed as reduction in pSer935 phosphorylation incubated for 2 hrs by HTRF analysis; assay type: cell-based; how it was run: as §4
[10] = target: T2, Leucine-rich repeat serine/threonine-protein kinase 2; assay: Inhibition of human wild type LRRK2 expressed in HEK293 cells assessed as reduction in pSer935 phosphorylation incubated for 2 hrs by immunoblotting analysis; assay type: cell-based; how it was run: as §3
Homo sapiens [11] = organism: Homo sapiens; assay: Selectivity ratio of IC50 for inhibition human wild type LRRK2 expressed in human HEK293 assessed as Rab10 substrate phosphorylation at Threonine 73 residue to IC50 for inhibition of human LRRK2 G2019S mutant expressed in human HEK293 assessed as Rab10 substrate phosphorylation at Threonine 73 residue; how it was run: as §3
[12] = target: T2, Leucine-rich repeat serine/threonine-protein kinase 2; assay: Inhibition human wild type LRRK2 expressed in human HEK293 assessed as Rab10 substrate phosphorylation at Threonine 73 residue incubated for 2 hrs by immunoblotting analysis; assay type: cell-based; how it was run: as §3
[13] = target: T1, Leucine-rich repeat serine/threonine-protein kinase 2; assay: Inhibition human LRRK2 G2019S mutant expressed in human HEK293 assessed as Rab10 substrate phosphorylation at Threonine 73 residue incubated for 2 hrs by immunoblotting analysis; assay type: cell-based; how it was run: as §3
Homo sapiens [14] = organism: Homo sapiens; assay: Selectivity ratio of IC50 for inhibition of human wild type LRRK2 expressed in HEK293 cells assessed as reduction in pSer935 phosphorylation to IC50 for inhibition of human LRRK2 G2019S mutant expressed in HEK293 cells assessed as reduction in pSer935 phosphorylation; assay type: cell-based; how it was run: as §4
[15] = target: T1, Leucine-rich repeat serine/threonine-protein kinase 2; assay: Inhibition of human LRRK2 G2019S mutant expressed in HEK293 cells assessed as reduction in pSer935 phosphorylation incubated for 2 hrs by immunoblotting analysis; assay type: cell-based; how it was run: as §3

| Compound | Ratio IC50 (Homo sapiens [1]) | IC50 [2] [nM] | IC50 [3] [nM] | other results |
| --- | --- | --- | --- | --- |
| CC1=C(C(=O)Nc2ccc3[nH]c(=O)n(C)c3c2)[C@@H](C)n2nnnc2N1C | 49.7 | 58 | 2870 |  |
| CC1=C(C(=O)Nc2ccc3[nH]ncc3c2)[C@@H](C)n2nnnc2N1C | 43 | 1.64 | 71 | IC50 [4]: 2180 nM; Ratio IC50 (Homo sapiens [5]): > 53; IC50 [6]: 104 nM; IC50 [7]: > 10000 nM; Ratio IC50 (Homo sapiens [8]): 21; IC50 [9]: 189 nM |
| CC1=C(C(=O)Nc2ccc3c(c2)[nH]c(=O)n3C)[C@@H](C)n2nnnc2N1C |  | > 10000 | > 10000 |  |
| CC1=C(C(=O)Nc2ccc3[nH]ncc3c2)Cn2nnnc2N1C | 16 | 32 | 509 |  |
| CC1=C(C(=O)Nc2ccc3[nH]nc(-c4ccnc(N5CCOCC5)c4)c3c2)[C@@H](C)n2nnnc2N1C |  | < 0.2 | < 0.2 | IC50 [4]: 20.9 nM; Ratio IC50 (Homo sapiens [5]): 27; IC50 [6]: 1.2 nM; IC50 [7]: 65 nM; Ratio IC50 (Homo sapiens [8]): 18; IC50 [9]: 2.4 nM |
| CC1=C(C(=O)Nc2ccn3cnc(C)c3c2)Cn2nnnc2N1C | > 7.4 | 1350 | > 10000 |  |
| CC1=C(C(=O)Nc2ccc3[nH]nc(-c4ccnc(N5CCOCC5)c4)c3c2)C(C)(C)n2nnnc2N1C | > 1.5 | < 0.2 | 0.3 | IC50 [4]: 33.7 nM; Ratio IC50 (Homo sapiens [5]): 132; IC50 [6]: 1 nM; IC50 [7]: 145 nM; Ratio IC50 (Homo sapiens [8]): 34; IC50 [10]: 259 nM; Ratio IC50 (Homo sapiens [11]): 101; IC50 [12]: 473 nM; IC50 [9]: 1.1 nM; IC50 [13]: 4.7 nM; Ratio IC50 (Homo sapiens [14]): 173; IC50 [15]: 1.5 nM |
| CC1=C(C(=O)Nc2ccc3[nH]ncc3c2)[C@H](C)n2nnnc2N1C | 3.2 | 94 | 302 |  |
| CCN1C(C)=C(C(=O)Nc2ccc3[nH]ncc3c2)Cn2nnnc21 | 15 | 58 | 865 |  |
| CC1=C(C(=O)Nc2ccc3[nH]nc(C(N)=O)c3c2)Cn2nnnc2N1C | 21 | 6 | 125 |  |
| CC1=C(C(=O)Nc2ccc3[nH]nc(-c4ccc(S(N)(=O)=O)cc4)c3c2)Cn2nnnc2N1C | > 3.5 | < 0.2 | 0.7 |  |
| CC1=C(C(=O)Nc2ccc3[nH]ncc3c2)C(C)(C)n2nnnc2N1C | 108 | 12 | 1300 |  |
| CCC1=C(C(=O)Nc2ccc3[nH]ncc3c2)Cn2nnnc2N1C | 2.2 | 244 | 534 |  |
| CC1=C(C(=O)Nc2ccc3[nH]ncc3c2)Cn2nnnc2N1c1ccccc1 | 2.2 | 2.6 | 5.7 |  |
| CC1=C(C(=O)Nc2ccc3[nH]nc(-c4ccnc(N5CCOCC5)c4)c3c2)Cn2nnnc2N1C |  | < 0.2 | < 0.2 | IC50 [4]: 74.4 nM; Ratio IC50 (Homo sapiens [5]): 45; IC50 [6]: 9.2 nM; IC50 [7]: 377 nM; Ratio IC50 (Homo sapiens [8]): 8; IC50 [9]: 8.3 nM |
| CC1=C(C(=O)Nc2ccc3[nH]ncc3c2)Cn2nnnc2N1CCN1CCOCC1 | 1.3 | 4650 | 6130 |  |
| CC1=C(C(=O)Nc2ccc3[nH]nc(-c4ccnc(N5CCOCC5)c4)c3c2)[C@H](C)n2nnnc2N1C | > 5 | < 0.2 | 1 |  |
| CC1=C(C(=S)Nc2ccc3[nH]ncc3c2)Cn2nnnc2N1C | 15 | 15.3 |  |  |
| CC1=C(C(=O)Nc2ccc3c(N)nccc3c2)[C@@H](C)n2nnnc2N1C | 48 | 12 | 581 |  |
| CC1=C(C(=O)Nc2ccc3c(c2)CNC3=O)[C@@H](C)n2nnnc2N1C | 53 | 32 | 1700 |  |

| Compound | Ratio IC50 (Homo sapiens [1]) | IC50 [2] [nM] | IC50 [3] [nM] | other results |
| --- | --- | --- | --- | --- |
| CC1=C(C(=O)Nc2ccc3cnc(C)n3c2)Cn2nnnc2N1C | > 3.2 | 3120 | > 10000 |  |
| CC1=C(C(=O)Nc2ccc3[nH]nc(C)c3c2)[C@H](C)n2nnnc2N1C | 24 | 51 | 1220 |  |
| CC1=C(C(=O)Nc2ccc3[nH]nc(Br)c3c2)Cn2nnnc2N1C | 40 | 2.4 | 96 |  |
| CC1=C(C(=O)Nc2ccc3c(c2)C(=O)NC3=O)[C@@H](C)n2nnnc2N1C | 52 | 55 | 2840 |  |
| CC1=C(C(=O)Nc2ccc3[nH]nc(C)c3c2)Cn2nnnc2N1C | 12 | 10 | 121 |  |
| CC1=C(C(=O)Nc2ccc3[nH]nc(C)c3c2)C(C)(C)n2nnnc2N1C | 190 | 0.8 | 152 |  |
| CC1=C(C(=O)Nc2ccc3[nH]ncc3c2)Cn2nnnc2N1C(=O)N(C)C | 17 | 53 | 888 |  |
| CC1=C(C(=O)Nc2ccc3c(c2)CC(=O)N3)Cn2nnnc2N1C | > 1.6 | 6370 | > 10000 |  |
| CC1=C(C(=O)N(C)c2ccc3[nH]ncc3c2)Cn2nnnc2N1C |  | > 10000 |  |  |
| CC1=C(C(=O)Nc2ccc3[nH]cnc3c2)Cn2nnnc2N1C |  | > 10000 | > 10000 |  |
| CC1=C(C(=O)Nc2ccc3[nH]nc(-c4nc5ccccc5[nH]4)c3c2)Cn2nnnc2N1C | > 2.6 | < 0.2 | 0.53 | IC50 [4]: 242 nM; Ratio IC50 (Homo sapiens [5]): 157; IC50 [6]: 21 nM; IC50 [7]: 3300 nM; Ratio IC50 (Homo sapiens [8]): 12; IC50 [9]: 21 nM |
| CC1=C(C(=O)Nc2ccc3[nH]cc(C)c3c2)Cn2nnnc2N1C |  | > 10000 | > 10000 |  |
| CC1=C(C(=O)Nc2ccc3[nH]nc(-c4ccncc4)c3c2)[C@@H](C)n2nnnc2N1C |  | < 0.2 | < 0.2 | IC50 [4]: 272 nM; Ratio IC50 (Homo sapiens [5]): 78; IC50 [6]: 12.1 nM; IC50 [7]: 1140 nM; Ratio IC50 (Homo sapiens [8]): 22; IC50 [9]: 14.7 nM |
| CC1=C(C(=O)Nc2ccc3[nH]c(=O)[nH]c3c2)Cn2nnnc2N1C | > 36 | 240 | > 8600 |  |
| CC1=C(C(=O)Nc2ccc3[nH]nc(-c4ccncc4)c3c2)Cn2nnnc2N1C | 20 | 0.44 | 9 |  |
| CC(=O)N1C(C)=C(C(=O)Nc2ccc3[nH]ncc3c2)Cn2nnnc21 | 5 | 513 | 2540 |  |
| CC1=C(C(=O)Nc2ccc3[nH]nc(-c4cc(N5CCOCC5)ncn4)c3c2)Cn2nnnc2N1C | 2.2 | 0.4 | 0.88 |  |
| CC1=C(C(=O)Nc2ccc3[nH]nc(NC(=O)c4ccccc4)c3c2)Cn2nnnc2N1C | 35 | 3 | 108 |  |
| CN1C=C(C(=O)Nc2ccc3[nH]ncc3c2)Cn2nnnc21 |  | > 10000 | > 10000 |  |
| CCCC(=O)Nc1n[nH]c2ccc(NC(=O)C3=C(C)N(C)c4nnnn4C3)cc12 | > 8.4 | 1190 | > 10000 |  |
